{"source": "ChEMBL document CHEMBL1132199", "about": "“Carboxy-substituted cinnamides: a novel series of potent, orally active LTB4 receptor antagonists” (J Med Chem, 1999)", "key": {"Leukotriene B4 receptor [1]": {"biological_target": "T1, Leukotriene B4 receptor (Homo sapiens, UniProt Q9NPC1+Q15722)", "assay": "In vitro leukotriene B4 receptor binding potency determined by displacement of [3H]- LTB4 from human neutrophils (PMNs)", "how_it_was_run": "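Intact human neutrophils from citrated venous blood (HESPAN sedimentation, Ficoll-Paque, hypotonic lysis), 3 × 10⁶ cells in HBSS with 0.5 nM [³H]LTB₄ and compound, 20 min at 0 °C. Bound label collected by filtration, filters washed with ice-cold HBSS, then scintillation-counted. Nonspecific binding taken with 300 nM LTB₄. Compound stocks 10 mM in DMSO, final DMSO 0.35%.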"}, "Leukotriene B4 receptor [2]": {"biological_target": "T1, Leukotriene B4 receptor", "assay": "LTB4 receptor antagonistic activity as inhibition of LTB4-induced [Ca2+] release from human PMNs", "assay_type": "functional", "how_it_was_run": "(§1)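 Human neutrophils from citrated venous blood (HESPAN sedimentation, centrifugal elutriation) loaded with 0.2 μM Fura-2 AM for 30 min at 37 °C, then held at 2 × 10⁶ cells/mL. Ca²⁺ and Mg²⁺ added back at 37 °C; compound given 40 s before 1 nM LTB₄; fluorescence change followed. Ki = IC50/(1 + [LTB₄]/EC50 of LTB₄). Final DMSO 0.35%.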"}, "Mus musculus [3]": {"tested_on": "Mus musculus", "assay": "Inhibition of Arachidonic acid (AA)-induced ear edema was determined at dosing of 17 hr challenge; expressed as myeloperoxide activity (MPO) at 10 mg/kg; 19/30", "assay_type": "functional"}, "[4]": {"biological_target": "Leukotriene B4 receptor 1 (Homo sapiens, UniProt Q15722)", "sequence (Q15722 whole entry)": "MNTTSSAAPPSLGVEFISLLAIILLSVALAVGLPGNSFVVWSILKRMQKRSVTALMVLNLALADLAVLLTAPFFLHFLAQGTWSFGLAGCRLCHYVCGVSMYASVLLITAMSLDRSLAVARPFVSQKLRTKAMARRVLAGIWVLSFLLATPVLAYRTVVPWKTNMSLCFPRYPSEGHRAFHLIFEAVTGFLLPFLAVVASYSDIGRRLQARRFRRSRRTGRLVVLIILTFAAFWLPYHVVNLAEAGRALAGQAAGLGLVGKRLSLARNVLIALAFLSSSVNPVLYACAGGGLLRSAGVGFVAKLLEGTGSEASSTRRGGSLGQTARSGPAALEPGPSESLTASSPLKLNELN", "assay": "Leukotriene B4 receptor antagonistic activity was measured by the inhibition of LTB4 induced [Ca2+] release from human PMNs", "assay_type": "functional", "how_it_was_run": "as §1"}, "Mus musculus [5]": {"tested_on": "Mus musculus", "assay": "Inhibition of Arachidonic acid (AA)-induced ear edema was determined at dosing of 0.5 h challenge; expressed as myeloperoxide activity (MPO) at 1 mg/kg; 41/41", "assay_type": "functional"}, "Mus musculus [6]": {"tested_on": "Mus musculus", "assay": "Inhibition of Arachidonic acid (AA)-induced ear edema was determined at dosing of 17 h challenge; expressed as myeloperoxide activity (MPO) at 10 mg/kg; 55/55", "assay_type": "functional"}, "Mus musculus [7]": {"tested_on": "Mus musculus", "assay": "Inhibition of Arachidonic acid (AA)-induced ear edema was determined at dosing of 17 hr challenge; expressed as myeloperoxide activity (MPO) at 3 mg/kg; 29/26", "assay_type": "functional"}}}
{"smiles": "CCN(CC)C(=O)/C=C(\\C)c1ccc(-c2ccccc2)cc1", "values": [{"measurement": "IC50", "setting": "Leukotriene B4 receptor [1]", "result": "> 10000", "unit": "nM"}]}
{"smiles": "CCN(CC)C(=O)/C=C(\\C)c1ccc(OC(C)C)cc1", "values": [{"measurement": "IC50", "setting": "Leukotriene B4 receptor [1]", "result": "> 10000", "unit": "nM"}]}
{"smiles": "CCN(CC)C(=O)/C=C(\\C)c1ccc(OCc2ccccc2F)c(OCC(=O)O)c1", "values": [{"measurement": "IC50", "setting": "Leukotriene B4 receptor [1]", "result": 119, "unit": "nM"}, {"measurement": "Ki", "setting": "Leukotriene B4 receptor [2]", "result": 27, "unit": "nM"}, {"measurement": "Punch weight/MPO activity", "setting": "Mus musculus [3]", "result": "<19"}]}
{"smiles": "CCN(CC)C(=O)/C=C(\\C)c1ccc(OCc2ccccc2)c(OCC(=O)O)c1", "values": [{"measurement": "IC50", "setting": "Leukotriene B4 receptor [1]", "result": 182, "unit": "nM"}, {"measurement": "Ki", "setting": "Leukotriene B4 receptor [2]", "result": 82, "unit": "nM"}]}
{"smiles": "COc1ccc(C(=O)O)cc1NC(=O)/C=C(\\C)c1ccc(OC(C)c2ccccc2)cc1", "note": "(stereo not given)", "values": [{"measurement": "IC50", "setting": "Leukotriene B4 receptor [1]", "result": "> 10000", "unit": "nM"}]}
{"smiles": "CCN(CC)C(=O)/C=C(\\C)c1ccc(OCc2ccccc2)cc1", "values": [{"measurement": "IC50", "setting": "Leukotriene B4 receptor [1]", "result": 7900, "unit": "nM"}]}
{"smiles": "CCNC(=O)/C=C(\\C)c1ccc(OC(C)c2ccccc2)cc1", "note": "(stereo not given)", "values": [{"measurement": "IC50", "setting": "Leukotriene B4 receptor [1]", "result": 2000, "unit": "nM"}]}
{"smiles": "CCN(CC)C(=O)/C=C(\\C)c1ccc(OC(C)c2ccccc2)cc1OCC(=O)O", "note": "(stereo not given)", "values": [{"measurement": "IC50", "setting": "Leukotriene B4 receptor [1]", "result": 2225, "unit": "nM"}]}
{"smiles": "CCN(CC)C(=O)/C=C(\\C)c1ccc(OC(C)c2ccccc2)c(OCCCC(=O)O)c1", "note": "(stereo not given)", "values": [{"measurement": "IC50", "setting": "Leukotriene B4 receptor [1]", "result": 216, "unit": "nM"}]}
{"smiles": "CCN(CC)C(=O)/C=C(\\C)c1ccc(OC(C)c2ccccc2)cc1", "note": "(stereo not given)", "values": [{"measurement": "IC50", "setting": "Leukotriene B4 receptor [1]", "result": 744, "unit": "nM"}]}
{"smiles": "CCN(CC)C(=O)/C=C(\\C)c1ccc(O[C@H](C)c2ccccc2)c(CC(=O)O)c1", "values": [{"measurement": "IC50", "setting": "Leukotriene B4 receptor [1]", "result": 536, "unit": "nM"}]}
{"smiles": "CCN(CC)C(=O)/C=C(\\C)c1ccc(O[C@@H](C)c2ccccc2)c(CC(=O)O)c1", "values": [{"measurement": "IC50", "setting": "Leukotriene B4 receptor [1]", "result": 39, "unit": "nM"}]}
{"smiles": "CCN(CC)C(=O)/C=C/c1ccc(OC(C)c2ccccc2)cc1", "note": "(stereo not given)", "values": [{"measurement": "IC50", "setting": "Leukotriene B4 receptor [1]", "result": 1600, "unit": "nM"}]}
{"smiles": "C/C(=C\\C(=O)N(C)C)c1ccc(OC(C)c2ccccc2)cc1", "note": "(stereo not given)", "values": [{"measurement": "IC50", "setting": "Leukotriene B4 receptor [1]", "result": 2100, "unit": "nM"}]}
{"smiles": "CCN(CC)C(=O)/C=C(\\C)c1ccc(OC(C)c2ccccc2)c(CCC(=O)O)c1", "note": "(stereo not given)", "values": [{"measurement": "Ki", "setting": "[4]", "result": 9.5, "unit": "nM"}, {"measurement": "IC50", "setting": "Leukotriene B4 receptor [1]", "result": 48, "unit": "nM"}]}
{"smiles": "C/C(=C\\C(=O)N(C(C)C)C(C)C)c1ccc(OC(C)c2ccccc2)cc1", "note": "(stereo not given)", "values": [{"measurement": "IC50", "setting": "Leukotriene B4 receptor [1]", "result": 1100, "unit": "nM"}]}
{"smiles": "CCN(CC)C(=O)/C=C(\\C)c1ccc(OC(C)c2ccccc2)c(CC(=O)O)c1", "note": "(stereo not given)", "values": [{"measurement": "IC50", "setting": "Leukotriene B4 receptor [1]", "result": 81, "unit": "nM"}, {"measurement": "Ki", "setting": "Leukotriene B4 receptor [2]", "result": 9.5, "unit": "nM"}, {"measurement": "Punch weight/MPO activity", "setting": "Mus musculus [5]", "result": "<41"}, {"measurement": "Punch weight/MPO activity", "setting": "Mus musculus [6]", "result": "<55"}, {"measurement": "Punch weight/MPO activity", "setting": "Mus musculus [7]", "result": "<29"}]}
